Measurements reported in ChEMBL document CHEMBL1148498, “Diphenylmethane skeleton as a multi-template for nuclear receptor ligands: preparation of FXR and PPAR ligands” (Bioorg Med Chem Lett, 2006).
The source made the active and inactive calls. The calls are words filed in the database; no cut-off is given here.

Assays:
[1] = target: T1, Peroxisome proliferator-activated receptor alpha (Homo sapiens, UniProt Q07869); assay: Agonist activity at human recombinant PPARalpha by transactivation of TK-MH100x4-LUC reporter gene in HEK293 cells; type: functional, cell-based
T1 sequence (Q07869 whole entry): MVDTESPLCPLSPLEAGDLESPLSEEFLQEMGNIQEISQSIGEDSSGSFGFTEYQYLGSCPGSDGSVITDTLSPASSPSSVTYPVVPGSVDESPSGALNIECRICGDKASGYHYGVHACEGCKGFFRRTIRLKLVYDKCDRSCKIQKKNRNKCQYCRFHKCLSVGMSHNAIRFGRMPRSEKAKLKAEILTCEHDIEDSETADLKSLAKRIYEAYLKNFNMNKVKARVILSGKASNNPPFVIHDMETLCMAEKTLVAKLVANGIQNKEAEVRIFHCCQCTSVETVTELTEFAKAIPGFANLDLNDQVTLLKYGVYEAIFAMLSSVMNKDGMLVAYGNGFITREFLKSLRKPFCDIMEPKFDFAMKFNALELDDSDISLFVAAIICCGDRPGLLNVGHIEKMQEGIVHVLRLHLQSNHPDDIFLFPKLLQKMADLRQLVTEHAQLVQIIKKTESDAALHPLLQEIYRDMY
Procedure, shortened: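 GAL4 fusion of the human PPARα receptor (CMX-GAL4N-hPPARα) with the TK-MH100x4-LUC reporter, plus CMX β-galactosidase for normalization. HEK293 cells were grown in DMEM with 5% FBS at 37 °C and 5% CO2 and transfected by calcium phosphate coprecipitation. Compounds were added 8 h after transfection. Luciferase was read by luminometer, normalized to β-galactosidase, and averaged over three repeat experiments.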

[2] = target: T2, Bile acid receptor (Homo sapiens) (UniProt Q96RI1); assay: Activity at human recombinant FXR by transactivation of TK-MH100x4-LUC reporter gene in HEK293 cells at 10 uM; type: cell-based
T2 sequence (whole entry): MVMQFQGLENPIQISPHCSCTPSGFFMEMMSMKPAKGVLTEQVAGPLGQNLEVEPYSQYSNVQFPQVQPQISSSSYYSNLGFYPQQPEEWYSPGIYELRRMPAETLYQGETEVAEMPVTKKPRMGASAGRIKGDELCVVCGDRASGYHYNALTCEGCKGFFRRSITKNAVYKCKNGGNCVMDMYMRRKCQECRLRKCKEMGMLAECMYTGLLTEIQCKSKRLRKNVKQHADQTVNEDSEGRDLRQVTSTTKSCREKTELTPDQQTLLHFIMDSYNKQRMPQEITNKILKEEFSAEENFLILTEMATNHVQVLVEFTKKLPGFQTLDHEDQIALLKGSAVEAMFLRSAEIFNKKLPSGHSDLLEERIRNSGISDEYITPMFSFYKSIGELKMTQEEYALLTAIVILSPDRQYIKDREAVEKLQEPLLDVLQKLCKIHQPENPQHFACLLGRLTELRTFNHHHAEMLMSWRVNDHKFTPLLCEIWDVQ

[3] = target: T3, Vitamin D3 receptor (Homo sapiens) (UniProt P11473); assay: Activity at human recombinant VDR by transactivation of TK-MH100x4-LUC reporter gene in HEK293 cells at 10 uM; type: cell-based
T3 sequence (whole entry): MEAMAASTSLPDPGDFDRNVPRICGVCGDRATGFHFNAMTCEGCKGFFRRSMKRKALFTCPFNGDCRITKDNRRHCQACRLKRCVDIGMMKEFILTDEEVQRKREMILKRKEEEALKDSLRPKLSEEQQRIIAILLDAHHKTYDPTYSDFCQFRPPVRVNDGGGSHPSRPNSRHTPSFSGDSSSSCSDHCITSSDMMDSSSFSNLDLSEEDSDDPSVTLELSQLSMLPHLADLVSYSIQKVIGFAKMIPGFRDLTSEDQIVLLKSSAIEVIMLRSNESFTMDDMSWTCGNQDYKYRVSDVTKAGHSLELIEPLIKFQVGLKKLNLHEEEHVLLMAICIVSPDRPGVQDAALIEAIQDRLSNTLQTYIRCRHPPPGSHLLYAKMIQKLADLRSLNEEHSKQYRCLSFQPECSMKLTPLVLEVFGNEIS

[4] = target: T4, Peroxisome proliferator-activated receptor gamma (Homo sapiens) (UniProt P37231); assay: Activity at human recombinant PPARgamma by transactivation of TK-MH100x4-LUC reporter gene in HEK293 cells at 10 uM; type: cell-based
T4 sequence (whole entry): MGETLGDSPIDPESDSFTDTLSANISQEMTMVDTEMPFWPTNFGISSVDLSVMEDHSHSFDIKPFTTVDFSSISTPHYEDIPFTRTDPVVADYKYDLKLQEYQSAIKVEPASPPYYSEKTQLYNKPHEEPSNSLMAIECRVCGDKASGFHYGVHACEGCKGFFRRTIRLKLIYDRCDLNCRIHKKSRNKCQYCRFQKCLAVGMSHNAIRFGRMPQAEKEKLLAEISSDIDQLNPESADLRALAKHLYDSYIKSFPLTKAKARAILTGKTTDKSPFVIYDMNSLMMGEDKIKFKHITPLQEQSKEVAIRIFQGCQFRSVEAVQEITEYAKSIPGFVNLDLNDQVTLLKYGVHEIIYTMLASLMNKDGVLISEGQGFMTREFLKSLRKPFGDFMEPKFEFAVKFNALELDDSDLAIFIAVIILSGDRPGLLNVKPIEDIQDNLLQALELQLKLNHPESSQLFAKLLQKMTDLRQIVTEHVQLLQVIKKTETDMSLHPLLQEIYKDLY

[5] = target: T5, Retinoic acid receptor RXR-alpha (Homo sapiens) (UniProt P19793); assay: Activity at human recombinant RXRalpha by transactivation of TK-MH100x4-LUC reporter gene in HEK293 cells at 10 uM; type: cell-based
T5 sequence (whole entry): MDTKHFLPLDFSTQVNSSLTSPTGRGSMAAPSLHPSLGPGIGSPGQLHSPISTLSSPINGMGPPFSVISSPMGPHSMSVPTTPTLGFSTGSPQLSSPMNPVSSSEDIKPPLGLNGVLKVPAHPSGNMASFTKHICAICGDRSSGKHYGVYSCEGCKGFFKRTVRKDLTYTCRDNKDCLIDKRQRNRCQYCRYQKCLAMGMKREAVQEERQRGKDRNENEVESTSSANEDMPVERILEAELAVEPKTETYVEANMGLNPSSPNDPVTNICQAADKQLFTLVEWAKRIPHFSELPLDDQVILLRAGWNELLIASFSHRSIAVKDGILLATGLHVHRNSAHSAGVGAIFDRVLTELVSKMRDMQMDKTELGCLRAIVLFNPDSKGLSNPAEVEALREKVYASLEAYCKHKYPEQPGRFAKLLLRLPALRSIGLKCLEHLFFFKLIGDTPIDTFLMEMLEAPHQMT

[6] = target: T6, Peroxisome proliferator-activated receptor alpha (Homo sapiens) (UniProt Q07869); assay: Activity at human recombinant PPARalpha by transactivation of TK-MH100x4-LUC reporter gene in HEK293 cells at 10 uM; type: cell-based
T6 sequence (whole entry): T1 sequence (Q07869 whole entry)

[7] = target: T7, Peroxisome proliferator-activated receptor delta (Homo sapiens) (UniProt Q03181); assay: Activity at human recombinant PPARdelta by transactivation of TK-MH100x4-LUC reporter gene in HEK293 cells at 10 uM; type: cell-based
T7 sequence (whole entry): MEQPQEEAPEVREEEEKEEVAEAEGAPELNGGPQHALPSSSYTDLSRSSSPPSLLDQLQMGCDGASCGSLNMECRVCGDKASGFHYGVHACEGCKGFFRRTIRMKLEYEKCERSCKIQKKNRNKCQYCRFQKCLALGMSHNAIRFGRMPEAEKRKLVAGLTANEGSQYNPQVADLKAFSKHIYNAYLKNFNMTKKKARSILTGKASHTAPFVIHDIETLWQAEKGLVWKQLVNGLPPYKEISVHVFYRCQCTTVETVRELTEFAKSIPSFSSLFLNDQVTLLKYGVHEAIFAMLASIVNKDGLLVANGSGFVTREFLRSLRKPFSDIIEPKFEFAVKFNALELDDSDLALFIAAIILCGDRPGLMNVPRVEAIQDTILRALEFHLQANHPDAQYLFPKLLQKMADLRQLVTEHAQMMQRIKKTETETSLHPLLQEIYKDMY

[8] = target: T8, Oxysterols receptor LXR-alpha (Homo sapiens) (UniProt Q13133); assay: Activity at human recombinant LXRalpha by transactivation of TK-MH100x4-LUC reporter gene in HEK293 cells at 10 uM; type: cell-based
T8 sequence (whole entry): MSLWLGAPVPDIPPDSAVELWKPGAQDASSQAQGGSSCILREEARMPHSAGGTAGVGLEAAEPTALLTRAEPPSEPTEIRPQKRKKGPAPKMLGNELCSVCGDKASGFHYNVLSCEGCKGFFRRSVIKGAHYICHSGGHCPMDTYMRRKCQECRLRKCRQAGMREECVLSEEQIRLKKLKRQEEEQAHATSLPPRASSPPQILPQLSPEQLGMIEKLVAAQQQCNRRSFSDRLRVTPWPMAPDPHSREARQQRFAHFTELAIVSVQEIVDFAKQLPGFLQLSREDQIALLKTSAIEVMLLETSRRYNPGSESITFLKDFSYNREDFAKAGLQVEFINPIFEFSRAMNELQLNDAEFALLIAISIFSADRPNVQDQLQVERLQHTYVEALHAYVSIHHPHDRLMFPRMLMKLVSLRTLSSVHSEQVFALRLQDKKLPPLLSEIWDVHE

[9] = target: T9, Retinoic acid receptor alpha (Homo sapiens) (UniProt P10276); assay: Activity at human recombinant RARalpha by transactivation of TK-MH100x4-LUC reporter gene in HEK293 cells at 10 uM; type: cell-based
T9 sequence (whole entry): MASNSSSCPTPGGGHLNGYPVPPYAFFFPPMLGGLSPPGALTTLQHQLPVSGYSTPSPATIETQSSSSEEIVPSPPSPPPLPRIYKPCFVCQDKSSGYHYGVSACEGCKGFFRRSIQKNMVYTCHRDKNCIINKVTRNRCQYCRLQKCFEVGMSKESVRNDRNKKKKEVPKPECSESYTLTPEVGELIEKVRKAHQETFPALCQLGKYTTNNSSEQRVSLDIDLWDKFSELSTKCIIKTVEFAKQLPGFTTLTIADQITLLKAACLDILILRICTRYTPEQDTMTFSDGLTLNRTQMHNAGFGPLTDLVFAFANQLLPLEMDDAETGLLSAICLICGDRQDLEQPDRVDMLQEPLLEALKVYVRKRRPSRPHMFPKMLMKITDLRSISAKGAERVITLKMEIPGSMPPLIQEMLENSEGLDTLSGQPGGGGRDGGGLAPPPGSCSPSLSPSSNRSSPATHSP

[10] = target: T2, Bile acid receptor (Homo sapiens); assay: (§1) Agonist activity at human recombinant FXR by transactivation of TK-MH100x4-LUC reporter gene in HEK293 cells; type: functional, cell-based
[11] = target: T10, Bile acid receptor (Homo sapiens, UniProt Q96RI1); assay: as §1; type: functional, cell-based
T10 sequence (Q96RI1 whole entry): T2 sequence (whole entry)

In the case of `CC(C)(Oc1ccc(C(=O)c2ccc(Cl)cc2)cc1)C(=O)O` [FENOFIBRIC ACID], the EC50 [1] is reported as 9.2 µM.

In the case of `CCC(Oc1ccc(C2(c3ccc(OC(CC)C(=O)O)c(C)c3)CCCCC2)cc1C)C(=O)O` (stereo not given), the Activity [2] is reported as “inactive”, the Activity [3] is reported as “inactive” and the Activity [4] is reported as “inactive”. For the same molecule, the Activity [5] was “inactive”, the Activity [6] was “Active” and the Activity [7] was “inactive”. The EC50 [1] was 3.5 µM, the Activity [8] was “inactive” and the Activity [9] was “inactive”.

For `CCC(CC)(c1ccc(NCC(O)CO)c(C)c1)c1ccc(OCc2c(-c3c(Cl)cccc3Cl)noc2C(C)C)c(C)c1` (stereo not given), the Activity [10] was “Active”.

In the case of `CCC(CC)(c1ccc(OCC(=O)O)c(C)c1)c1ccc(OCc2c(-c3c(Cl)cccc3Cl)noc2C(C)C)c(C)c1`, the Activity [2] is reported as “Active”, the Activity [3] is reported as “inactive” and the EC50 [11] is reported as 3.4 µM. The Activity [4] was “inactive”, the Activity [5] was “inactive” and the Activity [6] was “inactive”. For the same molecule, the Activity [7] was “inactive”, the Activity [8] was “inactive” and the Activity [9] was “inactive”.
